A short description of data set [1]: Binding affinity to GSH assessed as change in fluorescence intensity at 10 uM measured after 60 mins by fluorescence assay. The essentials:
(§1)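 Selectivity panel: probe was incubated with each enzyme or biomolecule in 10 mM PBS, pH 7.4, containing 1% DMSO, for 60 min at room temperature. Fluorescence intensity was read at 532 nm with excitation at 465 nm.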

Data set [2] deals with Aspergillus oryzae. In words: Binding affinity to oryzae beta-galactosidase assessed as change in fluorescence intensity at 10 uM measured after 60 mins by fluorescence assay. Put shortly:
as §1

In data set [3] the target is T1, Indoleamine 2,3-dioxygenase 1 (Homo sapiens, UniProt P14902). In words: Binding affinity to recombinant human IDO1 expressed in Escherichia coli BL21 (DE3) assessed as increase in fluorescence intensity at 10 uM measured after 60 mins by fluorescence assay relative to control. Put shortly: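 Human IDO1 was expressed in E. coli BL21(DE3), induced with 0.4 mM IPTG at OD600 0.6 for 18 h at 18 °C, then purified on Ni column (0–250 mM imidazole gradient) and gel filtration. Probe was titrated with increasing IDO1 in 10 mM PBS, pH 7.4, 1% DMSO, for 60 min at room temperature. Fluorescence: excitation 465 nm, emission 532 nm. Detection limit was taken at signal-to-noise ratio 3.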
Target sequence in this assay (P14902 whole entry, looked up): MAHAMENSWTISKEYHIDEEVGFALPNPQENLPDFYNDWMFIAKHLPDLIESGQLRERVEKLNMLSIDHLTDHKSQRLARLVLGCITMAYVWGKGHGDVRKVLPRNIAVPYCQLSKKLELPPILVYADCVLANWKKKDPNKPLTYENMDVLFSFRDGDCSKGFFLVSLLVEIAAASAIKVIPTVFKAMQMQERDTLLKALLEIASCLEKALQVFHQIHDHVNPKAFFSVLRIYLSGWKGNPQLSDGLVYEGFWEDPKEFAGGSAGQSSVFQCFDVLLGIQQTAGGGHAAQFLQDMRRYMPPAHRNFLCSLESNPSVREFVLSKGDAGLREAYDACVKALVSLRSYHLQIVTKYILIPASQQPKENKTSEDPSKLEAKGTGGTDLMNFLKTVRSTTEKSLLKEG

The target of data set [4] is Trypsin (Homo sapiens) (UniProt P07477+P07478+P35030). As to the kind of experiment: Binding affinity to trypsin (unknown origin) assessed as change in fluorescence intensity at 10 uM measured after 60 mins by fluorescence assay. Type of data set: protein assay. Put shortly:
as §1

The species entered for data set [5] is Bos taurus. In words: Binding affinity to bovine hemoglobin assessed as change in fluorescence intensity at 10 uM measured after 60 mins by fluorescence assay. The essentials:
as §1

Data set [6] is filed under the species Homo sapiens. As to the kind of experiment: Binding affinity to chymotrypsin (unknown origin) assessed as change in fluorescence intensity at 10 uM measured after 60 mins by fluorescence assay. Put shortly: as §1
For data set [7], the target named is Albumin (Homo sapiens, UniProt P02768). As to the kind of experiment: Binding affinity to human serum albumin assessed as change in fluorescence intensity at 10 uM measured after 60 mins by fluorescence assay. Type of data set: ADME. Conditions: isolated protein, 1 h. Put shortly:
as §1

Data set [8] addresses Albumin (Bos taurus, UniProt P02769). As to the kind of experiment: Binding affinity to bovine serum albumin assessed as change in fluorescence intensity at 10 uM measured after 60 mins by fluorescence assay. Conditions: cattle, isolated protein, 1 h. Type of data set: ADME. Put shortly: as §1
For data set [9], the system named is Escherichia coli. As to the kind of experiment: Binding affinity to Escherichia coli beta-galactosidase assessed as change in fluorescence intensity at 10 uM measured after 60 mins by fluorescence assay. The essentials:
as §1

The target in data set [10] is T1, Indoleamine 2,3-dioxygenase 1. As to the kind of experiment: Inhibition of recombinant human IDO1 expressed in Escherichia coli BL21 (DE3) using tryptophan as substrate.
Target sequence in this assay (P14902 whole entry): as the sequence (P14902 whole entry, looked up) above
Data set [11] has as its system CT26. In words: Cytotoxicity against mouse CT26 cells assessed as reduction in cell viability measured after 72 hrs by CCK8 assay. Type of data set: cell-based. The note with it: CT26, 72 h. The essentials: (§2)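 Log-phase HeLa or CT26 cells were seeded at 6 × 10³ per well and grown 24 h at 37 °C, 5% CO₂. Cells were treated with a concentration series in triplicate for 72 h. Medium was then replaced with medium containing 10% CCK8 and incubated a further 40 min.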

Data set [12] relates to HeLa. As to the kind of experiment: Cytotoxicity against human HeLa cells assessed as reduction in cell viability measured after 72 hrs by CCK8 assay. It counts as cell-based. Put shortly: as §2
The target of data set [13] is T1, Indoleamine 2,3-dioxygenase 1. In words: Inhibition of IDO1 in IFNgamma-stimulated human HeLa cells using tryptophan as substrate measured after 48 hrs.
Target sequence in this assay (P14902 whole entry): as the sequence (P14902 whole entry, looked up) above
Data set [14] can be described thus: Drug uptake in human HeLa cells at 3.5 nM measured after 5 mins by Hoechst staining based confocal fluorescence imaging analysis. It counts as ADME, cell-based. Conditions: 0.0035 µM. Put shortly: (§3)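 Living HeLa cells, either unstimulated or stimulated with IFN-γ (50 ng/mL, 12 h), were stained with Hoechst for 20 min and then with probe for 5 min before confocal imaging in the green channel.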

Data set [15] concerns the target T1, Indoleamine 2,3-dioxygenase 1. As to the kind of experiment: Binding affinity to IDO1 in IFNgamma-stimulated human HeLa cells at 3.5 nM measured after 5 mins by Hoechst staining based confocal fluorescence imaging analysis. The essentials: as §3
Target sequence in this assay (P14902 whole entry, looked up): as above
For data set [16] the target is unchanged. As to the kind of experiment: Binding affinity to IDO1 in IFNgamma-stimulated human HeLa cells at 3.5 nM measured after 5 mins in presence of IDO1 inhibitor epacadostat by Hoechst staining based confocal fluorescence imaging analysis. The essentials:
as §3
Target sequence in this assay (P14902 whole entry, looked up): as above

Data set [17] relates to CT26. In words: Antitumor activity against mouse CT26 cells implanted in BALB/c mouse assessed as tumor growth inhibition at 100 mg/kg, po administered daily for 12 days relative to control. It counts as functional. The note with it: 288 h, time 12 day, read-out: TGI. Put shortly:
(§4)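 Female Balb/c mice, 4–5 weeks old, were inoculated subcutaneously in the right forelimb with 5 × 10⁵ log-phase CT26 cells in RPMI. Once tumors reached about 50 mm³, mice were randomized (n = 5 per group) and dosed orally at 100 mg/kg daily. Tumor length, width and body weight were recorded every other day, with V = ½ab². Mice were sacrificed when control tumors approached 2000 mm³. TGI = (Vcontrol − Vcompound)/Vcontrol at the last day. Data are mean ± SEM; Student's t-test.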

A short description of data set [18]: Drug uptake in human HeLa cells at 5 nM measured after 5 mins by Hoechst staining based confocal fluorescence imaging analysis. It counts as ADME, cell-based. Conditions: 0.005 µM. The essentials:
as §3

In data set [19] the target is T1, Indoleamine 2,3-dioxygenase 1. As to the kind of experiment: Binding affinity to IDO1 in IFNgamma-stimulated human HeLa cells at 5 nM measured after 5 mins by Hoechst staining based confocal fluorescence imaging analysis. Put shortly:
as §3
Target sequence in this assay (P14902 whole entry, looked up): as above

Data set [20] has the same target. In words: Binding affinity to IDO1 in IFNgamma-stimulated human HeLa cells at 5 nM measured after 5 mins in presence of IDO1 inhibitor epacadostat by Hoechst staining based confocal fluorescence imaging analysis. Put shortly: as §3
Target sequence in this assay (P14902 whole entry, looked up): as above
Data set [21] is described as follows: Toxicity in BALB/c mouse implanted with mouse CT26 cells assessed as loss of body weight at 100 mg/kg, po administered daily for 12 days measured every other day during compound dosing. It counts as organism-based. Conditions: in vivo, 288 h, time 12 day. Put shortly:
as §4

We go through four compounds from ChEMBL document CHEMBL4732157, “A theranostic probe of indoleamine 2,3-dioxygenase 1 (IDO1) for small molecule cancer immunotherapy” (Eur J Med Chem, 2021).

Activity calls are given as the source filed them. The rule behind the calls is not given here.

Sequence of Albumin (Homo sapiens, UniProt P02768) (P02768 whole entry): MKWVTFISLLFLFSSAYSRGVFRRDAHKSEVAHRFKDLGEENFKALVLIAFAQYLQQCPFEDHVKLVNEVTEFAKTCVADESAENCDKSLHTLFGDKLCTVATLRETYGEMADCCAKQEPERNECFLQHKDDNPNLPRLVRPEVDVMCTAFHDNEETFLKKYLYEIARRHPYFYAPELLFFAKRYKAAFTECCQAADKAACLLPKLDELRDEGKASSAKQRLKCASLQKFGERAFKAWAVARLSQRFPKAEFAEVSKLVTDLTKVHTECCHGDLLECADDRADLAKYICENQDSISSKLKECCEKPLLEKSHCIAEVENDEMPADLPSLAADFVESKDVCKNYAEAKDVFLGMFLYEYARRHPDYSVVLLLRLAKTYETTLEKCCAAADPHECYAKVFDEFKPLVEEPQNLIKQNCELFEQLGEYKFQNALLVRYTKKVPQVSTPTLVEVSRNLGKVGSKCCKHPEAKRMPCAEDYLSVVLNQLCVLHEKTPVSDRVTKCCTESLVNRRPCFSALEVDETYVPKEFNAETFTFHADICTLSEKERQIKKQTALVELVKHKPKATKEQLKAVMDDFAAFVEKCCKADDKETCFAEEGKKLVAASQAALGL
Sequence of Albumin (Bos taurus, UniProt P02769) (P02769 whole entry): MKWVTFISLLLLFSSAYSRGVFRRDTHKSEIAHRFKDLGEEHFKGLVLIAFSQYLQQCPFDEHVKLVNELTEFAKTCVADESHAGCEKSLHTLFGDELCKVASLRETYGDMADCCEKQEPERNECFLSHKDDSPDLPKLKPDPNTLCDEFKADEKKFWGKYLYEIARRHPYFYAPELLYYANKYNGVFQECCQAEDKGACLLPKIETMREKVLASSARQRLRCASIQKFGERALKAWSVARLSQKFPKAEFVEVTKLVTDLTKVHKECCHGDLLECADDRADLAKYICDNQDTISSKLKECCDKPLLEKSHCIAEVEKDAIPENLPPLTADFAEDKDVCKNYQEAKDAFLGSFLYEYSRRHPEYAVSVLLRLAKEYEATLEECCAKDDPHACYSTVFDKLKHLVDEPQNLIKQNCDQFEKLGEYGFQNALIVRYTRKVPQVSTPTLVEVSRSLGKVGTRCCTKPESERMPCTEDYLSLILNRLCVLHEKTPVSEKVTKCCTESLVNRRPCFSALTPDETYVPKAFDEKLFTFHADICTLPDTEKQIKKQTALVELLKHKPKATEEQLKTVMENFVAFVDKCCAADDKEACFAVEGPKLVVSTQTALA

Turning to `O=[N+]([O-])c1ccc(NCCNc2nonc2/C(=N/O)Nc2ccc(F)c(Br)c2)c2nonc12`, the result in data set [1], in data set [2], in [4], in [5], in data set [6] and in data set [9] was inactive. For the same compound, in [16], the result was inactive. Moreover, the outcome in data set [3] and in data set [15] was Active. The Activity result in data set [7] and in data set [8] was “Not Active” in each case. For the same compound, the half-maximal inhibitory concentration (IC50) in data set [10] is 28 nM; in [11], > 100 µM; in [12], > 100 µM; in data set [13], 15 nM. The Drug uptake result in [14] was “Not Active”.
Take `NS(=O)(=O)NCCNc1nonc1/C(=N/O)Nc1ccc(F)c(Br)c1` [EPACADOSTAT]: the half-inhibitory concentration (IC50) in [11] and in data set [12] was > 100 µM throughout. Moreover, the inhibition in vivo at 100 mg/kg in [17] was 49%.
In the case of `O=C(CCNc1ccc([N+](=O)[O-])c2nonc12)NCCNc1nonc1/C(=N/O)Nc1ccc(F)c(Br)c1`, the outcome in data set [1], in data set [2], in data set [4], in data set [5], in [6] and in [9] was inactive. The result in data set [20] was inactive. Moreover, the fold change (FC) in [3] was 5. Besides, the results for the Activity entry in data set [7], in [8] and in data set [21] were “Not Active”, “Not Active” and “Non-Toxic”, respectively. Further, the IC50 in data set [10] was 12 nM; in data set [11], > 100 µM; in data set [12], > 100 µM; in data set [13], 10 nM. Besides, the Drug uptake result in [18] is “Not Active”. Besides, the result in data set [19] was Active. Moreover, the inhibition in vivo at 100 mg/kg in [17] came out at 46%.
For `O=C(CNc1ccc([N+](=O)[O-])c2nonc12)NCCNc1nonc1/C(=N/O)Nc1ccc(F)c(Br)c1`, the outcome in [1], in data set [2], in data set [3], in data set [4], in [5] and in data set [6] was inactive. The outcome in data set [9] and in data set [19] was inactive. Further, the Activity entry in data set [7] and in data set [8] was “Not Active” in each case. In addition, the IC50 in data set [10] is 1320 nM; in data set [11], > 100 µM; in data set [12] it was > 100 µM; in data set [13], > 5000 nM.
